Bioassay records as filed in PubChem.
Hsp90 block: tumor Hsp90 inhibitors, primary screen, cell lysate, fluorescence polarization, NCI-N417 lysate. inhibition, % at 30 µM. Cy3B-geldanamycin FP displacement. hit rate 0.35% among 64,000. AID 429, 2006;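 active = inhibition above 50%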;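 note: 0% = tracer plus lysate wells and 100% = tracer alone without lysate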
Cdc25B block: inhibitors of Cdc25B phosphatase catalytic domain, primary screen, biochemical, OMFP fluorescence | M-phase inducer phosphatase 2 (Homo sapiens), P30305 | hit rate 0.1% among 65,000 | inhibition, %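 (compounds tested at 10 µM final in the well)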 | recombinant Cdc25B, OMFP fluorescence Ex485/Em525; in the data active = inhibition above about 50%
BAP1 inh: inhibitors of BAP1 deubiquitinase, primary screen, biochemical, Ub-AMC fluorescence, kinetic. Ubiquitin carboxyl-terminal hydrolase BAP1 (Homo sapiens), Q92560. hit rate 0.48% among 72,000. recombinant BAP1, Ub-AMC hydrolysis fluorescence kinetic; active compounds read low. calls only at 20 µM;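 active = activity remaining at or below 50% of control, provided the compound also passes the data quality filters; inactive = the rest, including low values that fail the filters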;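 note: 100% = DMSO wells rate and 0% = substrate alone blank rate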
Target sequence (Q92560 whole entry, looked up): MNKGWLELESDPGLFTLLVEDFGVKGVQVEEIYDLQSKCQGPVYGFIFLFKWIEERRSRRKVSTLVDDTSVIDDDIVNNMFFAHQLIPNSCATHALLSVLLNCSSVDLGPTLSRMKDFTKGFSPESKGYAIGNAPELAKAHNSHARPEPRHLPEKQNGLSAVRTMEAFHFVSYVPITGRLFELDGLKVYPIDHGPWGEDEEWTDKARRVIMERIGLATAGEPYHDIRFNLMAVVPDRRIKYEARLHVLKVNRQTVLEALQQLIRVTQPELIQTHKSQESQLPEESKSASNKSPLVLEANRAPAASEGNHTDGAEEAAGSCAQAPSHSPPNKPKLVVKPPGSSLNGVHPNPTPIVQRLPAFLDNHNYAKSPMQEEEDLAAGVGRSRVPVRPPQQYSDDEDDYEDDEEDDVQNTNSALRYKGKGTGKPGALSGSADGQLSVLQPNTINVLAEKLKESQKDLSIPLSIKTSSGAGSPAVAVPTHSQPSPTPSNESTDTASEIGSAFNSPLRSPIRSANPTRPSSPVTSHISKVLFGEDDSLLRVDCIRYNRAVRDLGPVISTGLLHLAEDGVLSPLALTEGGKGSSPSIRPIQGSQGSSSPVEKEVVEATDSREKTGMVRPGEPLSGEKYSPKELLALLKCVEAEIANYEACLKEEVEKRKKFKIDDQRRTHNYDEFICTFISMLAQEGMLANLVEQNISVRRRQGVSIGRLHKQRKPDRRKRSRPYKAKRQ
DUSP1 inh: MKP-1 phosphatase inhibitors, primary screen, biochemical, in vitro; Dual specificity protein phosphatase 1 (Homo sapiens), P28562; recombinant MKP-1, OMFP hydrolysis fluorescence; inhibition, %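 (compounds tested at a single concentration somewhere between 10 and 100 µM)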; hit rate 0.15% among 65,000; AID 374, 2006;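 active = inhibition above about 50%, limit read from the data; inconclusive = inhibition over screen mean plus 3 SD, below that limit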;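 note: 0% = DMSO max control wells and 100% = wells with enzyme stopped by NaOH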
tolC growth inh: growth inhibitors of E. coli tolC mutant, primary screen, strain BW25113 ΔtolC::kan, 384-well | hit rate 2.2% among 65,000 | growth inhibition, % at 10 µM (by protocol) | OD615;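 active = growth inhibition at or above a cutoff equal to the mean over every tested compound plus 3 SD, cut at about 60% in these data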;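 note: growth measured after 20 h incubation at 37 °C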
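Test system: E. coli BW25113 ΔtolC::kan bacteria; incubation: 37 °C, 20 h exposure; medium: LB broth supplemented with 50 µg/mL kanamycin; read-out basis: percent growth inhibition; signal: A615 absorbance measurement; compound: 10 µM final, single dose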
Ec RNAP inh: E. coli RNAP inhibitors, biochemical; hit rate 0.2% among 62,000; E. coli RNA polymerase, fluorescence transcription assay; AID 559, 2006; DNA-directed RNA polymerase subunit beta (Escherichia coli (strain K12)), P0A8V2; inhibition, %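 (tested at 10 µM)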; in the data active = inhibition above about 20%;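 note: 0% = enzyme without compound and 100% = no enzyme blank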
BAP1 inh confirm: BAP1 deubiquitinase inhibitors, hit retest, confirmation, orthogonal assay, biochemical, Ub-ethyl ester substrate, HPLC readout | shares compounds with BAP1 inh | purified BAP1, Ub-ethyl ester hydrolysis; active compounds read low | % of control activity, % at 20 µM | hit rate 8% among 310;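 active = percent of control activity at or below 60%; inconclusive = HPLC trace unusable from injection failure or solvent front hiding peaks; inactive = the rest, plus ubiquitin peak ratio over a set limit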
The depositor's hits bear a star. An excerpt weighted towards active compounds, which were near 2.9% of everything screened.

CCOC(=O)c1sc2ccccc2c1NC(=O)c1ccc2c(c1)OCCO2 was read as BAP1 inh inactive.
For Cc1nc2c(C(=O)NCc3ccc4c(c3)OCO4)c[nH]n2c(=O)c1Cl the results were Hsp90 block 0.2, Cdc25B block -7.9, BAP1 inh inactive, DUSP1 inh 37.8, tolC growth inh 22.6 and Ec RNAP inh 6.6.
For COc1ccc(CC(=O)Nc2ccc(-c3noc(-c4cccc(OC)c4)n3)cc2)cc1 the results were Hsp90 block -4.6, Cdc25B block 10.7, BAP1 inh active, DUSP1 inh 6.3, tolC growth inh -10.5, Ec RNAP inh 0.4 and BAP1 inh confirm 76.9.
For CCOC(=O)c1nnn(-c2nonc2N)c1COc1cc(C)c(Cl)c(C)c1 the results were Hsp90 block 2.2, Cdc25B block -18.1, BAP1 inh active, DUSP1 inh 8.8, tolC growth inh 11.2, Ec RNAP inh 1.6 and BAP1 inh confirm 105.7.
`CCOC(=O)c1c(NC(=O)c2cccs2)sc(C)c1CC` gave Hsp90 block -4.7, Cdc25B block -4.7, BAP1 inh active, DUSP1 inh -4.2, tolC growth inh 5.0, Ec RNAP inh 3.8 and BAP1 inh confirm 58.6*.
For COc1cc2ccccc2cc1C(=O)Nc1cccc(C(F)(F)F)c1 the results were BAP1 inh inactive.
Cc1cc(C)c2[nH]c(=O)c(CN(Cc3ccc4c(c3)OCO4)Cc3nnnn3C3CCCC3)cc2c1 was read as Hsp90 block 1.6, Cdc25B block -5.5, BAP1 inh active, DUSP1 inh 3.3, tolC growth inh 34.1, Ec RNAP inh 6.7 and BAP1 inh confirm 112.1.
For COC(=O)c1ccc(NC(=O)CN2CCN(c3ccc(Cl)cc3)CC2)cc1 the results were Hsp90 block -1.0, Cdc25B block -4.0, BAP1 inh inactive, DUSP1 inh 4.7, tolC growth inh -21.8 and Ec RNAP inh -5.9.
For CCn1c(=O)c(C(=O)Nc2nc3ccccc3[nH]2)c(O)c2ccccc21 the results were Hsp90 block 2.6, Cdc25B block -21.2, BAP1 inh inactive, DUSP1 inh 31.2, tolC growth inh 5.7 and Ec RNAP inh -4.3.
For Nc1c(C(=O)NCc2ccco2)sc2nc3c(cc12)C(=O)CCC3 the results were Hsp90 block 3.6, Cdc25B block 3.2, BAP1 inh active, DUSP1 inh -0.5, tolC growth inh 3.8, Ec RNAP inh 5.1 and BAP1 inh confirm 151.4.
Screening Cc1cccc2cc(CN(Cc3cccs3)C3(c4nnnn4C4CCCC4)CCCC3)c(=O)[nH]c12 returned Hsp90 block 3.2, Cdc25B block 8.8, BAP1 inh active, DUSP1 inh 15.3, tolC growth inh 16.9, Ec RNAP inh 2.1 and BAP1 inh confirm 74.2.
`CCCCC(=O)Nc1c(-c2ccccc2)nc2cc(C)ccn12` gave BAP1 inh inactive.
CCCCCOC(=O)CSc1nc2c(c(=O)[nH]c(=O)n2C)n1CCc1ccccc1 was read as Hsp90 block 0.1, Cdc25B block 31.6, BAP1 inh active, DUSP1 inh 2.7, tolC growth inh 4.0 and BAP1 inh confirm 96.0.
`CC(C)c1cc(Nc2cccc(O)c2)cc(C(C)C)c1O` gave Hsp90 block 72.1*, Cdc25B block 8.5, BAP1 inh active, DUSP1 inh 23.0, tolC growth inh 14.4, Ec RNAP inh 3.8 and BAP1 inh confirm 81.7.
For CC(=O)C1=C(C)NC(SCC(=O)c2cc(Cl)ccc2Cl)=C(C#N)C1c1ccco1 (stereo not drawn) the results were Hsp90 block -11.4, Cdc25B block 6.0, BAP1 inh active, DUSP1 inh 14.9, tolC growth inh 36.0, Ec RNAP inh 5.4 and BAP1 inh confirm 96.1.
Screening COc1ccc(-c2noc(-c3ccc(Cl)cc3)n2)cc1 returned Hsp90 block 1.4, Cdc25B block 4.7, BAP1 inh active, DUSP1 inh 8.7, tolC growth inh -10.6, Ec RNAP inh 2.7 and BAP1 inh confirm 76.6.
Screening COc1cccc(C(=O)Nc2c3c(nn2-c2ccc(C)cc2C)CSC3)c1OC returned BAP1 inh inactive.
`CCc1cc(C(=O)Cc2cnn(-c3ccccc3)c2)c(O)cc1O` gave Hsp90 block -0.8, Cdc25B block -10.0, BAP1 inh active, DUSP1 inh 8.6, tolC growth inh 14.9, Ec RNAP inh -0.1 and BAP1 inh confirm 128.8.
COCCn1nnnc1C(C(C)C)N(Cc1cccnc1)Cc1cc2cc(OC)ccc2[nH]c1=O (stereo not drawn) was read as Hsp90 block 0.0, Cdc25B block 3.1, BAP1 inh active, DUSP1 inh 5.4, tolC growth inh -4.7, Ec RNAP inh 3.7 and BAP1 inh confirm 114.4.
Cc1ccc(CCNC(=O)c2nnn(-c3cc(C)cc(C)c3)c2N)cc1 was read as Hsp90 block 1.7, Cdc25B block -10.9, BAP1 inh inactive, DUSP1 inh -4.3, tolC growth inh -8.4 and Ec RNAP inh 0.6.
Screening CCSc1oc(-c2ccco2)nc1S(=O)(=O)c1ccccc1 returned Hsp90 block -6.7, BAP1 inh inactive, DUSP1 inh -19.1, tolC growth inh 39.2 and Ec RNAP inh 11.2.
Screening CC1=C(C(=O)Nc2ccccc2)C(c2ccc(C)o2)n2c(s/c(=C\c3ccco3)c2=O)=N1 (stereo not drawn) returned Hsp90 block -7.4, Cdc25B block 0.7, BAP1 inh active, DUSP1 inh -20.1, tolC growth inh 43.9, Ec RNAP inh 11.3 and BAP1 inh confirm 111.0.
For COc1ccc(NC(=O)c2nc[nH]c2C(=O)Nc2ccccc2C)cc1 the results were Hsp90 block 1.8, Cdc25B block 4.8, BAP1 inh active, DUSP1 inh 28.5, tolC growth inh 2.1, Ec RNAP inh 0.1 and BAP1 inh confirm 155.7.
For CC(=O)C1=C(C)NC(SCC(=O)c2ccc(Cl)c(Cl)c2)=C(C#N)C1c1ccco1 (stereo not drawn) the results were Hsp90 block -12.0, Cdc25B block 3.1, BAP1 inh active, DUSP1 inh 5.6, tolC growth inh 58.9, Ec RNAP inh 9.0 and BAP1 inh confirm 41.9*.
Screening COc1ccccc1C(=O)Nc1ccc2c(c1)OCCO2 returned Hsp90 block -3.1, Cdc25B block -0.6, BAP1 inh inactive, DUSP1 inh -8.0, tolC growth inh -0.8 and Ec RNAP inh 4.6.
